Data reported in ChEMBL document CHEMBL1131215, “Anhydrolide macrolides. 1. Synthesis and antibacterial activity of 2,3-anhydro-6-O-methyl 11,12-carbamate erythromycin A analogues” (1998).
Values after ≈ are worked out from the molar mass of the structure shown.

Tests used:
Assay type in all cases: functional
[1] = tested on: Streptococcus pneumoniae; assay: In vivo antibacterial activity in mice infected with Streptococcus pneumoniae ATCC 6303
[2] = tested on: Streptococcus pneumoniae; assay: In vitro antibacterial activity against ATCC 6303 strain of Streptococcus pneumoniae; conditions: Streptococcus pneumoniae, ATCC 6303
In short: (§1)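 MIC determined by standard agar dilution; values in μg/mL.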

[3] = In vitro antibacterial activity against A-5278 strain of Staphylococcus aureus; conditions: Staphylococcus aureus; in short: as §1
[4] = tested on: Mus musculus; assay: Effective dose when administered orally in mice infected with Staphylococcus aureus NCTC-10649M.; conditions: po
In short: (§2)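 Mice infected intraperitoneally with 1000 × LD₅₀ (S. aureus) or […] × LD₅₀ (S. pneumoniae). Compound given orally (po) or subcutaneously (sc) at 1 and 5 h post-infection. ED₅₀ expressed in mg/kg/day with 95% confidence interval.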

[5] = tested on: Staphylococcus aureus; assay: In vitro antibacterial activity against A5177 strain of Staphylococcus aureus; conditions: Staphylococcus aureus; in short: as §1
[6] = tested on: Staphylococcus aureus; assay: In vitro antibacterial activity against 6538P strain of Staphylococcus aureus; in short: as §1
[7] = tested on: Streptococcus pyogenes; assay: In vitro antibacterial activity against 930 strain of Streptococcus pyogenes; conditions: Streptococcus pyogenes; in short: as §1
[8] = tested on: Haemophilus influenzae; assay: In vitro antibacterial activity against DILL strain of Haemophilus influenzae.; in short: as §1
[9] = tested on: Staphylococcus aureus; assay: In vivo antibacterial activity in mice infected with Staphylococcus aureus NCTC-10649M.
[10] = tested on: Mus musculus; assay: Effective dose when administered orally in mice infected with Streptococcus pneumoniae ATCC 6303; conditions: po; in short: as §2
[11] = tested on: Streptococcus pyogenes; assay: In vitro antibacterial activity against PIU 2548 strain of Streptococcus pyogenes; in short: as §1
[12] = tested on: Streptococcus pneumoniae; assay: In vitro antibacterial activity against 5979 strain of Streptococcus pneumoniae; in short: as §1
[13] = tested on: Streptococcus pneumoniae; assay: In vitro antibacterial activity against 5649 strain of Streptococcus pneumoniae; conditions: Streptococcus pneumoniae; in short: as §1
[14] = tested on: Mus musculus; assay: Effective dose when administered subcutaneously in mice infected with Streptococcus pneumoniae ATCC 6303; conditions: sc; in short: as §2
[15] = tested on: Mus musculus; assay: Effective dose when administered subcutaneously in mice infected with Staphylococcus aureus NCTC-10649M.; conditions: sc; in short: as §2
[16] = tested on: Streptococcus pneumoniae; assay: In vitro antibacterial activity against Streptococcus pneumoniae 5979; in short: as §1

Structure (SMILES)	MIC [1] [µg/mL]	MIC [2] [µg/mL]	MIC [3] [µg/mL]	MIC [5] [µg/mL]	MIC ([6]; Staphylococcus aureus) [µg/mL]	MIC [7] [µg/mL]	MIC [8] [µg/mL]	MIC [9] [µg/mL]	MIC ([11]; Streptococcus pyogenes) [µg/mL]	MIC [12] [µg/mL]	MIC [13] [µg/mL]	MIC [16] [µg/mL]	MIC [6] [µg/mL]	MIC [11] [µg/mL]	ED50 [4] [mg/kg/day]	ED50 [10] [mg/kg/day]	ED50 [14] [mg/kg/day]	ED50 [15] [mg/kg/day]
CC[C@H]1OC(=O)/C(C)=C/[C@H](C)[C@@H](O[C@@H]2O[C@H](C)C[C@H](N(C)C)[C@H]2O)[C@@](C)(OC)C[C@@H](C)C(=O)[C@H](C)[C@H]2N(CCCOc3ccc4ccccc4c3)C(=O)O[C@]12C	–	0.03 (≈ 0.0384 µM)	25 (≈ 32 µM)	0.39 (≈ 0.499 µM)	0.2 (≈ 0.256 µM)	3.1 (≈ 3.97 µM)	64 (≈ 81.9 µM)	–	0.39 (≈ 0.499 µM)	8 (≈ 10.2 µM)	2 (≈ 2.56 µM)	–	–	–	–	–	–	–
CC[C@H]1OC(=O)/C(C)=C/[C@H](C)[C@@H](O[C@@H]2O[C@H](C)C[C@H](N(C)C)[C@H]2O)[C@@](C)(OC)C[C@@H](C)C(=O)[C@H](C)[C@H]2N(CCc3cccs3)C(=O)O[C@]12C	–	0.125 (≈ 0.177 µM)	50 (≈ 70.7 µM)	0.39 (≈ 0.552 µM)	0.39 (≈ 0.552 µM)	25 (≈ 35.4 µM)	16 (≈ 22.6 µM)	–	0.2 (≈ 0.283 µM)	32 (≈ 45.3 µM)	0.5 (≈ 0.707 µM)	–	–	–	–	–	–	–
CC[C@H]1OC(=O)/C(C)=C/[C@H](C)[C@@H](O[C@@H]2O[C@H](C)C[C@H](N(C)C)[C@H]2O)[C@@](C)(OC)C[C@@H](C)C2=NCCN3C(=O)O[C@@]1(C)[C@H]3[C@H]2C	0.25 (≈ 0.402 µM)	0.25 (≈ 0.402 µM)	–	0.78 (≈ 1.25 µM)	0.78 (≈ 1.25 µM)	–	16 (≈ 25.7 µM)	0.05 (≈ 0.0804 µM)	0.2 (≈ 0.322 µM)	–	1 (≈ 1.61 µM)	–	–	–	66.1	8	7.5	> 40
CC[C@H]1OC(=O)/C(C)=C/[C@H](C)[C@@H](O[C@@H]2O[C@H](C)C[C@H](N(C)C)[C@H]2O)[C@@](C)(OC)C[C@@H](C)C(=O)[C@H](C)[C@H]2N(CCc3ccc(Cl)c(Cl)c3)C(=O)O[C@]12C	0.12 (≈ 0.156 µM)	0.12 (≈ 0.156 µM)	12.5 (≈ 16.2 µM)	0.39 (≈ 0.507 µM)	0.39 (≈ 0.507 µM)	6.2 (≈ 8.05 µM)	32 (≈ 41.6 µM)	0.39 (≈ 0.507 µM)	0.2 (≈ 0.26 µM)	8 (≈ 10.4 µM)	2 (≈ 2.6 µM)	–	–	–	> 100	> 40	> 16	> 40
CC[C@H]1OC(=O)/C(C)=C/[C@H](C)[C@@H](O[C@@H]2O[C@H](C)C[C@H](N(C)C)[C@H]2O)[C@@](C)(OC)C[C@@H](C)C(=O)[C@H](C)[C@H]2N(CCc3cccc(OC)c3)C(=O)O[C@]12C	0.25 (≈ 0.342 µM)	0.25 (≈ 0.342 µM)	–	0.39 (≈ 0.534 µM)	0.39 (≈ 0.534 µM)	25 (≈ 34.2 µM)	16 (≈ 21.9 µM)	0.39 (≈ 0.534 µM)	0.39 (≈ 0.534 µM)	64 (≈ 87.6 µM)	2 (≈ 2.74 µM)	–	–	–	> 100	> 100	–	–
CC[C@H]1OC(=O)/C(C)=C/[C@H](C)[C@@H](O[C@@H]2O[C@H](C)C[C@H](N(C)C)[C@H]2O)[C@@](C)(OC)C[C@@H](C)C(=O)[C@H](C)[C@H]2NC(=O)O[C@@]21C (stereo in doubt; 6)	0.25 (≈ 0.419 µM)	0.25 (≈ 0.419 µM)	–	0.78 (≈ 1.31 µM)	–	–	–	1.56 (≈ 2.61 µM)	–	–	0.5 (≈ 0.838 µM)	–	1.56 (≈ 2.61 µM)	0.2 (≈ 0.335 µM)	35.8	> 40	–	–
CC[C@H]1OC(=O)[C@H](C)[C@@H](O[C@H]2C[C@@](C)(OC)[C@@H](O)[C@H](C)O2)[C@H](C)[C@@H](O[C@@H]2O[C@H](C)C[C@H](N(C)C)[C@H]2O)[C@](C)(OC)C[C@@H](C)C(=O)[C@H](C)[C@@H](O)[C@]1(C)O [CLARITHROMYCIN]	0.004 (≈ 0.00535 µM)	–	–	–	–	–	–	0.03 (≈ 0.0401 µM)	–	–	–	–	–	–	–	–	–	–

The remaining compounds from weak to strong by MIC [2], led by results:

MIC [1] [µg/mL]	MIC [2] [µg/mL]	MIC [3] [µg/mL]	MIC [5] [µg/mL]	MIC ([6]; Staphylococcus aureus) [µg/mL]	MIC [7] [µg/mL]	MIC [8] [µg/mL]	MIC [9] [µg/mL]	MIC ([11]; Streptococcus pyogenes) [µg/mL]	MIC [12] [µg/mL]	MIC [13] [µg/mL]	MIC [16] [µg/mL]	MIC [6] [µg/mL]	MIC [11] [µg/mL]	Structure (SMILES)	ED50 [4] [mg/kg/day]	ED50 [10] [mg/kg/day]	ED50 [14] [mg/kg/day]	ED50 [15] [mg/kg/day]
0.125 (≈ 0.174 µM)	0.125 (≈ 0.174 µM)	50 (≈ 69.6 µM)	0.39 (≈ 0.542 µM)	0.39 (≈ 0.542 µM)	25 (≈ 34.8 µM)	16 (≈ 22.3 µM)	0.39 (≈ 0.542 µM)	0.39 (≈ 0.542 µM)	32 (≈ 44.5 µM)	1 (≈ 1.39 µM)	–	–	–	CC[C@H]1OC(=O)/C(C)=C/[C@H](C)[C@@H](O[C@@H]2O[C@H](C)C[C@H](N(C)C)[C@H]2O)[C@@](C)(OC)C[C@@H](C)C(=O)[C@H](C)[C@H]2N(CCc3ccc(F)cc3)C(=O)O[C@]12C	> 100	> 40	–	–
–	0.125 (≈ 0.163 µM)	25 (≈ 32.5 µM)	0.78 (≈ 1.01 µM)	0.39 (≈ 0.507 µM)	6.2 (≈ 8.06 µM)	32 (≈ 41.6 µM)	–	0.78 (≈ 1.01 µM)	16 (≈ 20.8 µM)	1 (≈ 1.3 µM)	–	–	–	CC[C@H]1OC(=O)/C(C)=C/[C@H](C)[C@@H](O[C@@H]2O[C@H](C)C[C@H](N(C)C)[C@H]2O)[C@@](C)(OC)C[C@@H](C)C(=O)[C@H](C)[C@H]2N(CCc3cccc(C(F)(F)F)c3)C(=O)O[C@]12C	–	–	–	–
0.125 (≈ 0.16 µM)	0.125 (≈ 0.16 µM)	25 (≈ 32.1 µM)	0.39 (≈ 0.5 µM)	0.39 (≈ 0.5 µM)	6.2 (≈ 7.95 µM)	16 (≈ 20.5 µM)	0.39 (≈ 0.5 µM)	0.39 (≈ 0.5 µM)	16 (≈ 20.5 µM)	1 (≈ 1.28 µM)	–	–	–	CC[C@H]1OC(=O)/C(C)=C/[C@H](C)[C@@H](O[C@@H]2O[C@H](C)C[C@H](N(C)C)[C@H]2O)[C@@](C)(OC)C[C@@H](C)C(=O)[C@H](C)[C@H]2N(CCc3ccc(Br)cc3)C(=O)O[C@]12C	> 100	> 100	–	–
0.06 (≈ 0.0804 µM)	0.06 (≈ 0.0804 µM)	50 (≈ 67 µM)	0.1 (≈ 0.134 µM)	0.1 (≈ 0.134 µM)	25 (≈ 33.5 µM)	16 (≈ 21.5 µM)	0.1 (≈ 0.134 µM)	0.1 (≈ 0.134 µM)	64 (≈ 85.8 µM)	1 (≈ 1.34 µM)	–	–	–	CC[C@H]1OC(=O)/C(C)=C/[C@H](C)[C@@H](O[C@@H]2O[C@H](C)C[C@H](N(C)C)[C@H]2O)[C@@](C)(OC)C[C@@H](C)C(=O)[C@H](C)[C@H]2N(CCc3ccc([N+](=O)[O-])cc3)C(=O)O[C@]12C	50.1	> 20	> 8	> 40
–	0.03 (≈ 0.0428 µM)	50 (≈ 71.3 µM)	0.1 (≈ 0.143 µM)	0.39 (≈ 0.556 µM)	25 (≈ 35.7 µM)	32 (≈ 45.7 µM)	–	0.01 (≈ 0.0143 µM)	–	1 (≈ 1.43 µM)	64 (≈ 91.3 µM)	–	–	CC[C@H]1OC(=O)/C(C)=C/[C@H](C)[C@@H](O[C@@H]2O[C@H](C)C[C@H](N(C)C)[C@H]2O)[C@@](C)(OC)C[C@@H](C)C(=O)[C@H](C)[C@H]2N(CCc3ccccc3)C(=O)O[C@]12C	–	–	–	–
